Assay outcomes (PubChem BioAssay)
Rows were chosen to be rich in hits. Some 3% of all compounds tested hit in one or more screens of this group.
H9c2 protect: modulators protecting cardiomyocytes from myocardial damage; 0.63% of 360,000 active; protection from H2O2 cell death, % at 20 µM; H9c2 cardiomyocytes, H2O2 injury protection, ATPLite, 2 h; AID 588492;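 active = compounds giving at least 50% protection of heart cells from peroxide-induced death in the single-dose screen, raw or plate-pattern-corrected value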;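 note: 0% = DMSO wells with peroxide and 100% = DMSO wells without peroxide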
HNF4A DNA FP: change in binding of human HNF4 alpha to DNA; P41235; HNF4a-FITC DNA binding, fluorescence polarization, 1 h; activity change, % at 10 µM; 0.3% of 360,000 active; in the data active = activity change above about 30%, passing the limit was not always enough
SENP1 inh: inhibitors of human SENP1 SUMO protease catalytic domain | recombinant SENP1 catalytic domain, CyPet-SUMO1-YPet FRET cleavage | inhibition, % at 10 µM | 0.21% of 360,000 active | AID 624204;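 active = inhibition at least 30% at 10 µM, raw YFP signal under a set limit, fluorescence ratio 0.5 to 1.5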;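 note: 0% = enzyme with DMSO and 100% = no enzyme wells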
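material = recombinant human SENP1 catalytic domain, His6-tagged | quantity = 20 pM enzyme | reagent = 25 nM SUMO1 FRET substrate | compound dosing = 10 µM single point, 0.5% DMSO | timing = 50 min enzyme reaction, room temperature, light-protected | detection = FRET, CFP and YFP emission | control set = no-enzyme low, enzyme-DMSO high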
Exocytosis inh: lytic granule exocytosis inhibition; TALL-104 LAMP-1 surface exposure, flow cytometry; cells stimulated with thapsigargin and PMA; inhibition, % at 10 µM; 0.66% of 360,000 active; AID 651702;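 active = inhibition above about 55%, limit read from the data; inconclusive = no clear call, values can overlap the other calls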
Myeloid diff 2: promotes myeloid progenitor differentiation. ER-HoxA9 myeloid progenitors, lysozyme-GFP differentiation, flow cytometry. calls only at 10 µM. 1% of 360,000 active. AID 624256;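 active = normalized GFP-positive differentiation at or above the plate's own cutoff, the solvent-only control mean plus 3 SD; inconclusive = no clear call, values can overlap the other calls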;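 note: cells exposed to compound for four days before flow analysis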
DSG3 Ab inh: human desmoglein-3 autoantibody binding inhibition | P32926 | DSG3-coupled beads, scFv-anti-DSG3-GFP binding, flow cytometry; active compounds read low | binding (percent of control), % at 10 µM | 0.48% of 310,000 active | AID 588358;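 active = binding more than 3 SD below its plate's average and above zero; inconclusive = below that plate limit but binding exactly zero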;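 note: hits lower antibody fragment binding to DSG3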
Target sequence (P32926 whole entry, looked up, the tested form may be a part): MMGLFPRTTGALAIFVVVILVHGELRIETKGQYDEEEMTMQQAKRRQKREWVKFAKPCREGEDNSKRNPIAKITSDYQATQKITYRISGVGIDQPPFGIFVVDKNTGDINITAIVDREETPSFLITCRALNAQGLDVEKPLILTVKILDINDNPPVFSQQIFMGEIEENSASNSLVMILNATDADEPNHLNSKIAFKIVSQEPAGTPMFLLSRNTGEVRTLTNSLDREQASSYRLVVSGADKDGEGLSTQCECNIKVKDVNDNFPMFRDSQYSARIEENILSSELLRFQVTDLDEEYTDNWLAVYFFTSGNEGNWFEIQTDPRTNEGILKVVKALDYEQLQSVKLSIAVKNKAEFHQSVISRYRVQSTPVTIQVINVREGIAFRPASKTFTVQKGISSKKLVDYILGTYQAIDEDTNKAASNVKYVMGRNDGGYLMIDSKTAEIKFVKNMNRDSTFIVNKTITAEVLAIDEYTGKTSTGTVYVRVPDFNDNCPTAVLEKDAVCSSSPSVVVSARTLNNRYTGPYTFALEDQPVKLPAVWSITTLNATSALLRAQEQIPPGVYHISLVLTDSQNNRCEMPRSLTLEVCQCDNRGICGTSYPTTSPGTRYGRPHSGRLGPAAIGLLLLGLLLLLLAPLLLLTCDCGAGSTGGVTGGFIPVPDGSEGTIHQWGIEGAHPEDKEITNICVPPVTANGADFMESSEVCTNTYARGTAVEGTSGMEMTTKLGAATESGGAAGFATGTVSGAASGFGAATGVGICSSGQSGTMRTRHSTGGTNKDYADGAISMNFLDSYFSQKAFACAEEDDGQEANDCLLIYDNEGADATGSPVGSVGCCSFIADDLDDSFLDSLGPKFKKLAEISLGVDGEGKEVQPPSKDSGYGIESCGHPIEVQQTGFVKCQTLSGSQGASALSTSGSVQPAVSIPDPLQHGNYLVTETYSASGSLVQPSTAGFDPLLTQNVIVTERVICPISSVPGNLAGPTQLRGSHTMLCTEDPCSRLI
SENP1 inh conf: SENP1 (human) inhibition, single concentration confirmation; 34% of 520 active; recombinant SENP1, CyPet-SUMO1-YPet FRET cleavage; AID 651678; shares compounds with SENP1 inh; inhibition, % at 10 µM; in the data active = inhibition mostly above about 35%, no sharp cut-off; inactive = mostly below about 32%;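 note: 0% = enzyme with DMSO and 100% = no enzyme control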
SENP1 kin conf: confirmation of human SENP1 SUMO protease inhibitors, kinetic; inhibition, % at 10 µM; 26% of 520 active; recombinant SENP1, CyPet-SUMO1-YPet FRET kinetic cleavage; shares compounds with SENP1 inh; AID 651690; in the data active = inhibition mostly above about 32%, no sharp cut-off; inactive = mostly below about 29%;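 note: 0% = DMSO with enzyme and 100% = no enzyme substrate only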
* marks the source's active call; other numbers are inactive results; i = inactive; ? = inconclusive; / = no result given; + = active, no number.

SMILES | H9c2 protect | HNF4A DNA FP | SENP1 inh | Exocytosis inh | Myeloid diff 2 | DSG3 Ab inh | SENP1 inh conf | SENP1 kin conf
O=C(NCCS(=O)(=O)N1CCCCCC1)c1ccccc1 | 0.1 | 4.3 | -0.2 | 10.7 | i | 108.5 | / | /
Cc1ccc(-n2nc3c(=O)n(CCCC(=O)NCc4ccccc4Cl)nc(C)c3c2C)cc1 | 5.7 | 0.2 | 1.0 | -3.7 | ? | ? | / | /
CC(=O)c1ccc(NC(=O)CSc2nnc(NC(=O)c3ccco3)s2)cc1 | -10.2 | 1.8 | 1.1 | -1.9 | i | 111.2 | / | /
COCCNC(=O)C1Nc2ccc(C(F)(F)F)cc2C2C=CCC12 (centres undefined) | -2.4 | 1.1 | -2.3 | -2.4 | i | 95.8 | / | /
COc1ccccc1C1C2=C(N=c3s/c(=C/c4cccc(OCC(=O)O)c4)c(=O)n31)c1ccccc1CC2 (centres undefined) | 3.8 | -0.5 | 35.6* | 0.9 | i | / | 44.3* | 20.6
COc1ccc(CC(=O)NNC2=Nc3cccc4cccc2c34)cc1OC | 2.9 | 1.1 | -144.3 | 0.0 | i | 97.2 | / | /
O=C(N/N=C/c1cccnc1)c1cccc(Br)c1 | -0.1 | 1.3 | 31.2* | -0.5 | i | 116.5 | -10.9 | -8.0
O=C(Cn1sc2ccccc2c1=O)Nc1ccc(Br)cc1 | -33.4 | -0.5 | 0.7 | 26.4 | i | / | / | /
CC(=O)Oc1ccc(N(C(C)=O)S(=O)(=O)c2ccc(C)cc2)c2ccccc12 | 6.6 | 1.8 | -0.2 | 4.1 | + | 110.6 | / | /
CCN=c1scc(-c2cccs2)n1/N=C/c1cc(OC)ccc1O | -17.8 | -2.8 | 52.1* | 1.1 | i | / | 146.2* | 82.3*
Cc1cccc(/C=C/c2nc3ccccc3c(=O)[nH]2)c1 | -3.6 | -0.1 | -0.2 | 0.7 | / | 86.5 | / | /
CCN(CC(=O)Nc1c(F)cccc1F)C(=O)c1ccc2c(=O)n3c(nc2c1)CCC3 | 0.8 | 2.4 | 1.1 | -7.9 | i | 103.8 | / | /
Cc1cc(-c2sccc2Br)nc(-n2cccc2)n1 | -19.6 | 3.7 | -81.5 | -1.8 | i | 104.7 | / | /
O=C(O)c1ccc(-n2cc(C(=O)c3ccccc3O)cn2)cc1 | 2.6 | 0.8 | -0.9 | -6.2 | i | 94.1 | / | /
COc1ccc(C(=O)Nc2nc(-c3cccs3)cs2)cc1 | 1.2 | -0.4 | -1.4 | -0.8 | i | ? | / | /
CCN(c1ccccc1)S(=O)(=O)c1ccc2c(c1)C(C)(C)C(=O)N2C | 16.2 | -3.2 | -0.7 | -13.0 | i | 103.7 | / | /
Cc1cccc(C)c1NC(=O)C(C)n1c(-c2ccc(=O)[nH]c2)nc2ccccc21 (centres undefined) | / | 1.6 | 39.7* | 0.5 | i | / | 37.1 | 25.4
CCOC(=O)c1ccc(NC(=O)c2cccc(S(=O)(=O)N3CCOCC3)c2)cc1 | -7.3 | -0.6 | 4.1 | 1.7 | i | 112.1 | / | /
CC(C)(O)/C=C/C[C@](C)(O)C1CC[C@]2(C)C1[C@H](O[C@H]1O[C@@H](CO)[C@H](O)[C@@H](O)[C@@H]1O)CC1[C@@]3(C)CC[C@H](O)C(C)(C)C3[C@@H](O)C[C@]12C (some centres undefined) | 1.0 | 2.5 | 0.1 | 6.6 | i | 95.7 | / | /
CCOc1ccc(NC(=O)C2CC(=O)N(c3ccc4c(c3)OCCO4)C2)cc1OCC (centres undefined) | -3.7 | 0.0 | -0.6 | -5.8 | i | 105.7 | / | /
COc1ccc2cc(C3=CC(=O)CC(C)(C)C3=O)ccc2c1 | 7.0 | 5.0 | 32.1* | -1.2 | i | 94.8 | -0.9 | 5.0
Cc1ccc(NC2=C(C(=O)c3ccccc3)N(C)S(=O)(=O)c3ccccc32)cc1 | -4.2 | 4.5 | 32.5* | 0.4 | i | 95.8 | 34.6* | 17.9
O=C(CNC(=O)c1ccncc1)N/N=C/c1cc(Br)ccc1O | 26.0 | 0.0 | -10.7 | -2.0 | i | 97.0 | / | /
Cc1cccc(C)c1-n1nnnc1-c1nc2cc3ccccc3cc2[nH]c1=O | / | -9.7 | 62.5* | 16.0 | / | / | 61.6* | 44.6*
CC(C)NC(=O)c1cc2c(-c3ccc(Cl)cc3)nn(C)c2s1 | 4.1 | 3.1 | 3.0 | -1.8 | i | 72.9* | / | /
SMILES | H9c2 protect | HNF4A DNA FP | SENP1 inh | Exocytosis inh | Myeloid diff 2 | DSG3 Ab inh | SENP1 inh conf | SENP1 kin conf
CCOC(=O)CSC1=C(C#N)C(c2ccccc2OCC)C(C(=O)OCC)C(=O)N1 (centres undefined) | 7.8 | 2.2 | 0.3 | -1.2 | i | / | / | /
CSc1nnc2c(n1)OC(C)N(C(=O)c1ccccc1)c1ccccc1-2 (centres undefined) | -0.3 | -7.0 | 29.8* | -1.7 | i | / | 33.3 | 34.5*
Cc1c(/C=N/Nc2ccc([N+](=O)[O-])cn2)c2ccccc2n1Cc1ccccc1 | 7.2 | 6.1 | 63.3* | 1.2 | i | 100.3 | 6.7 | 8.6
Oc1ccc(Cl)cc1C1=Nc2ccccc2N=C(c2ccco2)C1 | -3.7 | 21.0 | 67.4* | 7.7 | i | 97.3 | 63.8* | 52.2*
Cc1ccc(NC(=O)c2cc3ccccc3o2)nc1 | -13.0 | -0.1 | -7.9 | 10.1 | i | ? | / | /
Nc1ccc2c(c1)C(=O)N(CCCC(=O)O)C2=O | 6.1 | -3.0 | 74.4* | -1.2 | i | 99.2 | 56.3* | 27.8
CN1/C(=C/C=C(C#N)C#N)C=Cc2ccccc21 | 2.1 | 137.8 | 97.0* | -3.9 | + | 82.0 | 8.7 | 8.7
O=C(NN=Cc1ccccc1C(=O)O)c1cccc(S(=O)(=O)Nc2cccc(C(F)(F)F)c2)c1 | 7.4 | 2.4 | 2.2 | -3.5 | i | 109.4 | / | /
CCOC(=O)N1CCN(S(=O)(=O)c2ccc(C(=O)NNc3nc4c(C)cccc4s3)cc2)CC1 | 50.4* | 1.4 | 35.3* | -16.6 | i | 79.2 | 25.2 | 41.8*
COc1ccc(C(C)=O)cc1COC(=O)c1ccc2ccccc2n1 | 0.0 | 3.2 | -1.4 | 1.8 | i | 97.3 | / | /
c1cc(Nc2cccc3nccnc23)c2nccnc2c1 | 11.4 | 7.3 | 51.6* | -4.2 | i | 98.0 | 61.0* | 41.3*
Cc1cc(-c2ccccc2)nc(=O)[nH]1 | 0.4 | -23.8 | 35.0* | 1.3 | i | 100.2 | 1.4 | 12.9
CN(Cc1ccccc1Br)C(=O)CN1C(=O)NC2(CCCCCC2)C1=O | -5.2 | -1.8 | 2.3 | 7.1 | i | 101.8 | / | /
Cc1ccc(NC(=Nc2ccc(Br)cc2)N2CCOCC2)cc1C | -1.7 | 3.1 | 1.3 | 2.2 | i | ? | / | /
Cc1ccc(Cn2ncc3c(N4CCN(C5CCCC5)CC4)ncnc32)cc1 | 1.0 | 4.6 | 0.9 | -0.8 | i | 118.6 | / | /
S=c1sc(SCCOc2ccccc2)nn1-c1ccccc1 | -7.8 | 2.7 | 0.8 | 7.3 | i | 110.0 | / | /
CN(C)CCNC(=O)/C(=C/c1ccc(-c2cccc([N+](=O)[O-])c2)o1)NC(=O)c1ccccc1 | 7.4 | 4.3 | -6.7 | 16.0 | i | 92.4 | / | /
Cc1ccc(C)c(NC(=O)COC(=O)c2ccc3ccccc3n2)c1 | 3.9 | 10.3 | 38.4* | 1.4 | i | 245.8 | 21.9 | 18.4
